Measurements: ChEMBL document CHEMBL4130442, “Design, synthesis and structure-activity relationship studies of a focused library of pyrimidine moiety with anti-proliferative and anti-metastasis activities in triple negative breast cancer” (Eur J Med Chem, 2017)
pIC50: −log10 of the molar value.

What was measured:
MDA-MB-468 = assay: Antiproliferative activity against human MDA-MB-468 cells incubated for 24 hrs by MTT assay; format: functional, cell-based; settings: MDA-MB-468, 24 h
MDA-MB-231 [1] = assay: Induction of autophagy in human MDA-MB-231 cells assessed as change in LC3-2 protein level at 10 uM incubated for 24 hrs by Western blot method relative to untreated control; format: functional
In short: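 MDA-MB-231 cells (ATCC; DMEM, 10% FBS, 5% CO2) were treated 24 h over a concentration series. Adherent and floating cells were pooled and lysed 1 h at 4 °C (50 mM Hepes pH 7.4, 1% Triton X-100, phosphatase/protease inhibitors). Equal protein was run on 10-15% SDS-PAGE, transferred to PVDF, probed for Beclin-1, p62 and LC3 with HRP/ECL detection, and normalised to β-actin.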

MDA-MB-231 [2] = assay: Induction of apoptosis in human MDA-MB-231 cells assessed as change in cleaved PARP protein level at 2.5 uM incubated for 24 hrs by Western blot method relative to untreated control; format: functional
In short: (§1)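 MDA-MB-231 cells were exposed for 24 h. Adherent and floating cells were pooled and lysed for 1 h at 4 °C in 50 mM Hepes pH 7.4 with 1% Triton X-100, orthovanadate, NaF, EDTA, PMSF, aprotinin and leupeptin. After 12,000 rpm clearing, equal protein was run on 10-15% SDS-PAGE and blotted to PVDF. Detection used HRP-ECL, with β-actin as loading control and densitometric quantification.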

MDA-MB-231 [3] = assay: Induction of apoptosis in human MDA-MB-231 cells assessed as change in cleaved PARP protein level at 5 uM incubated for 24 hrs by Western blot method relative to untreated control; format: functional; in short: as §1
MDA-MB-231 [4] = assay: Induction of apoptosis in human MDA-MB-231 cells assessed as change in cleaved PARP protein level at 10 uM incubated for 24 hrs by Western blot method relative to untreated control; format: functional; in short: as §1
MDA-MB-231 [5] = assay: Induction of apoptosis in human MDA-MB-231 cells assessed as change in cleaved caspase-3 protein level at 2.5 uM incubated for 24 hrs by Western blot method relative to untreated control; format: functional; in short: as §1
MDA-MB-231 [6] = assay: Induction of apoptosis in human MDA-MB-231 cells assessed as change in cleaved caspase-3 protein level at 5 uM incubated for 24 hrs by Western blot method relative to untreated control; format: functional; in short: as §1
[7] = target: T1, Platelet-derived growth factor receptor beta (Homo sapiens, UniProt P09619); assay: Inhibition of PDGFRbeta in human MDA-MB-231 cells assessed as PDGFRbeta Tyr740 phosphorylation level at 2.5 uM incubated for 24 hrs by Western blot relative to untreated control; format: cell-based
In short: (§2)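 Cells were treated 24 h at several concentrations. Pooled adherent and floating cells were lysed in Hepes 50 mM pH 7.4 / 1% Triton X-100 buffer with vanadate, NaF, EDTA, PMSF, aprotinin and leupeptin. Equal protein was run on 10-15% SDS-PAGE and blotted to PVDF. PDGFR-β-AKT-ULK1 pathway phospho-proteins were probed and detected by ECL, with β-actin as loading control.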

[8] = target: T1, Platelet-derived growth factor receptor beta; assay: Inhibition of PDGFRbeta in human MDA-MB-231 cells assessed as PDGFRbeta Tyr740 phosphorylation level at 5 uM incubated for 24 hrs by Western blot relative to untreated control; format: cell-based; in short: as §2
[9] = target: T1, Platelet-derived growth factor receptor beta; assay: Inhibition of PDGFRbeta in human MDA-MB-231 cells assessed as Akt Thr305 phosphorylation level at 10 uM incubated for 24 hrs by Western blot relative to untreated control; format: cell-based; in short: as §2
MDA-MB-231 [10] = assay: Effect on total PDGFRbeta protein level in human MDA-MB-231 cells at 2.5 uM incubated for 24 hrs by Western blot relative to untreated control; format: ADME, cell-based; settings: mda-mb-231, 24 h; in short: as §1
MDA-MB-231 [11] = assay: Effect on total Akt protein level in human MDA-MB-231 cells at 5 uM incubated for 24 hrs by Western blot relative to untreated control; format: ADME, cell-based; settings: mda-mb-231, 24 h; in short: as §1
MDA-MB-231 [12] = assay: Effect on total mTOR protein level in human MDA-MB-231 cells at 10 uM incubated for 24 hrs by Western blot relative to untreated control; format: ADME, cell-based; settings: mda-mb-231, 24 h; in short: as §1
MDA-MB-231 [13] = assay: Effect on total ULK1 protein level in human MDA-MB-231 cells at 5 uM incubated for 24 hrs by Western blot relative to untreated control; format: ADME, cell-based; settings: mda-mb-231, 24 h; in short: as §1
MDA-MB-231 [14] = assay: Effect on total PDGFRbeta protein level in human MDA-MB-231 cells at 2.5 uM incubated for 24 hrs in presence of control siRNA by Western blot relative to untreated control; format: ADME, cell-based; settings: mda-mb-231, 24 h; in short: as §1
MDA-MB-231 [15] = assay: Induction of autophagy in human MDA-MB-231 cells assessed as change in Beclin-1 protein level at 2.5 uM incubated for 24 hrs in presence of control siRNA by Western blot method relative to untreated control; format: functional; in short: as §1
MDA-MB-231 [16] = assay: Induction of autophagy in human MDA-MB-231 cells assessed as change in Beclin-1 protein level at 2.5 uM incubated for 24 hrs in presence of PDGFRbeta siRNA by Western blot method relative to untreated control; format: functional; in short: as §1
MDA-MB-231 [17] = assay: Induction of autophagy in human MDA-MB-231 cells assessed as change in LC3-2 protein level at 2.5 uM incubated for 24 hrs in presence of control siRNA by Western blot method relative to untreated control; format: functional
In short: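 Before treatment, MDA-MB-231 cells were transfected with control or PDGFR-β siRNA, then exposed to 2.5 μM compound for 24 h. Lysates of pooled adherent and floating cells were immunoblotted (10-15% SDS-PAGE, PVDF, ECL) for PDGFR-β-AKT-ULK1 autophagy signalling markers, with β-actin as loading control.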

[18] = target: T1, Platelet-derived growth factor receptor beta; assay: Inhibition of PDGFRbeta in human MDA-MB-231 cells assessed as Akt Ser473 phosphorylation level at 2.5 uM incubated for 24 hrs in absence of PDGFRbeta siRNA by Western blot relative to untreated control; format: cell-based
In short: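 Cells were transfected with control or PDGFR-β siRNA, then treated with 2.5 μM compound for 24 h. PDGFR-β-AKT-ULK1 pathway phospho-proteins were assessed by western blot: lysis in Hepes pH 7.4 / Triton buffer, 10-15% SDS-PAGE, PVDF, ECL detection, β-actin as loading control.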

MDA-MB-231 [19] = assay: Effect on total MEK1/2 protein level in human MDA-MB-231 cells at 2.5 uM incubated for 24 hrs in presence of PDGFRbeta siRNA by Western blot relative to untreated control; format: cell-based; settings: mda-mb-231, 24 h
MDA-MB-231 [20] = assay: Effect on total ERK1/2 protein level in human MDA-MB-231 cells at 10 uM incubated for 24 hrs in presence of PDGFRbeta siRNA by Western blot relative to untreated control; format: cell-based; settings: mda-mb-231, 24 h
[21] = target: T1, Platelet-derived growth factor receptor beta; assay: Inhibition of PDGFRbeta in human MDA-MB-231 cells assessed as C-Raf Ser338 phosphorylation level at 5 uM incubated for 24 hrs in presence of PDGFRbeta siRNA by Western blot relative to untreated control; format: cell-based
MDA-MB-231 [22] = assay: Effect on total Ras protein level in human MDA-MB-231 cells at 10 uM incubated for 24 hrs by Western blot relative to untreated control; settings: mda-mb-231, 24 h

T1 sequence (P09619 whole entry): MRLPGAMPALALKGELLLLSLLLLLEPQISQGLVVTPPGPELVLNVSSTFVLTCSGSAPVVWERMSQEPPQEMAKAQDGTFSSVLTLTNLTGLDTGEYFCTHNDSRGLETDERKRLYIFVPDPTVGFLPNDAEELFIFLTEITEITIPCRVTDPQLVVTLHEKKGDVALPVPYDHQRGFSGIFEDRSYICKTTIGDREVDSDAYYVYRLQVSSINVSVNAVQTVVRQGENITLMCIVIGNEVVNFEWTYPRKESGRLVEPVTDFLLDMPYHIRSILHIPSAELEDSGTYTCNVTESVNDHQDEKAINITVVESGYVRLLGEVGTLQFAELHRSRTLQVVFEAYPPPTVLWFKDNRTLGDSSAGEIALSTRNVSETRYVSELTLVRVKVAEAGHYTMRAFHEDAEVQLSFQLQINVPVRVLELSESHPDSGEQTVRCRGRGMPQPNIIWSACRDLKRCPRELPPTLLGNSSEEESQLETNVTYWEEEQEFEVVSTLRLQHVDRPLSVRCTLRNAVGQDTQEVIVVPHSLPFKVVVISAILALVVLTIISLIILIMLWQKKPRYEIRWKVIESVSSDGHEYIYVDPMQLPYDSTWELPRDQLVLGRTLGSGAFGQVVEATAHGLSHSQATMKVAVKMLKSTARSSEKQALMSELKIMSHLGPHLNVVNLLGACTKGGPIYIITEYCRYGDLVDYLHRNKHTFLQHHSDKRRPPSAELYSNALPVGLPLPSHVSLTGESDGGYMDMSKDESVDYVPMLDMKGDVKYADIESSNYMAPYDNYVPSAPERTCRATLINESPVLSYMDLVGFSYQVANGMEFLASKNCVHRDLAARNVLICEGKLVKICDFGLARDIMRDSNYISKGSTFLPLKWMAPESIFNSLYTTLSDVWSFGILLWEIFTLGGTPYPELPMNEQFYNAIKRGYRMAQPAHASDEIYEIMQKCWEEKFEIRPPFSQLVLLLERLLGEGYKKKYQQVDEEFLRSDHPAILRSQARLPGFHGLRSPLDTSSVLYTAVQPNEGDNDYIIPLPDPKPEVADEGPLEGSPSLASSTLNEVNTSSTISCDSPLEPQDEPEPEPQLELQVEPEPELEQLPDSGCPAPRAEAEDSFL

In the case of COc1cccc(Nc2cc(N3CCN(C(=O)Nc4ccc(C(F)(F)F)cc4)CC3)ncn2)c1, the pIC50 (MDA-MB-468) was 5.50, the “fold change (FC)” value (MDA-MB-231 [1]) was 2.7 and the “fold change (FC)” value (MDA-MB-231 [2]) was 0.89. The “fold change (FC)” value (MDA-MB-231 [3]) was 0.85, the “fold change (FC)” value (MDA-MB-231 [4]) was 0.97 and the “fold change (FC)” value (MDA-MB-231 [5]) was 0.87. The “fold change (FC)” value (MDA-MB-231 [6]) was 0.88, the fold change (FC) [7] was 1.2 and the fold change (FC) [8] was 0.78. For the same compound, the fold change (FC) [9] was 0.12, the “fold change (FC)” value (MDA-MB-231 [10]) was 1.8 and the “fold change (FC)” value (MDA-MB-231 [11]) was 0.84. The “fold change (FC)” value (MDA-MB-231 [12]) was 0.45, the “fold change (FC)” value (MDA-MB-231 [13]) was 0.91 and the “fold change (FC)” value (MDA-MB-231 [14]) was 0.05. The “fold change (FC)” value (MDA-MB-231 [15]) was 3.54, the “fold change (FC)” value (MDA-MB-231 [16]) was 4.18 and the “fold change (FC)” value (MDA-MB-231 [17]) was 2.34. For the same compound, the fold change (FC) [18] was 0.48, the “fold change (FC)” value (MDA-MB-231 [19]) was 1.05 and the “fold change (FC)” value (MDA-MB-231 [20]) was 1.53. The fold change (FC) [21] was 0.78 and the “fold change (FC)” value (MDA-MB-231 [22]) was 2.32.
